In ChEMBL document CHEMBL1157743, “Mitotic arrest induced by a novel family of DNA topoisomerase II inhibitors” (J Med Chem, 2010):
Blank lines part the entries; values can stand above or below the molecule they belong to. Active and inactive are the calls of the source. The rule behind the calls is not given here.

Key:
[1] = test system: HBL-100; assay: Antiproliferative activity against human HBL100 cells after 48 hrs by SRB assay; assay type: functional; conditions: HBL-100, 48 h
Procedure, shortened: (§1)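 Human solid tumor lines and three immortalized nontumor lines in culture, exposed to the test agent. Read-out is growth inhibition, reported as GI50 (μM).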

[2] = test system: SW1573; assay: Antiproliferative activity against human SW1573 cells after 48 hrs by SRB assay; assay type: functional; conditions: SW1573, 48 h; procedure, shortened: as §1
[3] = test system: HeLa; assay: Antiproliferative activity against human HeLa cells after 48 hrs by SRB assay; assay type: functional; procedure, shortened: as §1
[4] = test system: T47D; assay: Antiproliferative activity against human T47D cells after 48 hrs by SRB assay; assay type: functional; procedure, shortened: as §1
[5] = test system: WiDr; assay: Antiproliferative activity against human WiDr cells after 48 hrs by SRB assay; assay type: functional; procedure, shortened: as §1
[6] = Antiproliferative activity against human HS27 cells after 48 hrs by SRB assay; assay type: cell-based; procedure, shortened: as §1
[7] = Antiproliferative activity against human MCF10A cells after 48 hrs by SRB assay; assay type: cell-based, MCF-10A; procedure, shortened: as §1
[8] = test system: SW1573; assay: Cell cycle arrest in human SW1573 cells assessed as accumulation of cells in G2/M phase after 24 hrs by flow cytometry; assay type: functional, cell-based
Procedure, shortened: (§2)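 Flow cytometry of DNA content, giving the G0/G1, S, G2/M and sub-G1 fractions. Cells treated for 24 h at three doses alongside untreated controls. Values are means of at least two experiments.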

[9] = test system: HBL-100; assay: Cell cycle arrest in human HBL100 cells assessed as accumulation of cells in G2/M phase after 24 hrs by flow cytometry; assay type: functional, cell-based; procedure, shortened: as §2
[10] = test system: HeLa; assay: Cell cycle arrest in human HeLa cells assessed as accumulation of cells in G2/M phase after 24 hrs by flow cytometry; assay type: functional, cell-based; procedure, shortened: as §2
[11] = test system: T47D; assay: Cell cycle arrest in human T47D cells assessed as accumulation of cells in G2/M phase after 24 hrs by flow cytometry; assay type: functional, cell-based; procedure, shortened: as §2
[12] = test system: WiDr; assay: Cell cycle arrest in human WiDr cells assessed as accumulation of cells in G2/M phase after 24 hrs by flow cytometry; assay type: functional, cell-based; procedure, shortened: as §2
[13] = test system: HBL-100; assay: Induction of apoptosis in human HBL100 cells assessed as early apoptotic cells at 2 uM after 24 hrs by annexin V/Pi staining technique; assay type: functional
[14] = test system: HBL-100; assay: Induction of apoptosis in human HBL100 cells assessed as late apoptotic cells at 2 uM after 24 hrs by annexin V/Pi staining technique; assay type: functional
[15] = test system: HBL-100; assay: Induction of apoptosis in human HBL100 cells assessed as early apoptotic cells at 4 uM after 24 hrs by annexin V/Pi staining technique; assay type: functional
[16] = test system: HBL-100; assay: Induction of apoptosis in human HBL100 cells assessed as late apoptotic cells at 4 uM after 24 hrs by annexin V/Pi staining technique; assay type: functional
[17] = test system: HeLa; assay: Induction of apoptosis in human HeLa cells assessed as early apoptotic cells at 6 uM after 24 hrs by annexin V/Pi staining technique; assay type: functional
[18] = test system: HeLa; assay: Induction of apoptosis in human HeLa cells assessed as late apoptotic cells at 6 uM after 24 hrs by annexin V/Pi staining technique; assay type: functional
[19] = test system: HeLa; assay: Induction of apoptosis in human HeLa cells assessed as early apoptotic cells at 8 uM after 24 hrs by annexin V/Pi staining technique; assay type: functional
[20] = test system: HeLa; assay: Induction of apoptosis in human HeLa cells assessed as late apoptotic cells at 8 uM after 24 hrs by annexin V/Pi staining technique; assay type: functional
[21] = test system: T47D; assay: Induction of apoptosis in human T47D cells assessed as early apoptotic cells at 6 uM after 24 hrs by annexin V/Pi staining technique; assay type: functional
[22] = test system: T47D; assay: Induction of apoptosis in human T47D cells assessed as late apoptotic cells at 6 uM after 24 hrs by annexin V/Pi staining technique; assay type: functional
[23] = test system: T47D; assay: Induction of apoptosis in human T47D cells assessed as early apoptotic cells at 8 uM after 24 hrs by annexin V/Pi staining technique; assay type: functional
[24] = test system: T47D; assay: Induction of apoptosis in human T47D cells assessed as late apoptotic cells at 8 uM after 24 hrs by annexin V/Pi staining technique; assay type: functional
[25] = test system: WiDr; assay: Induction of apoptosis in human WiDr cells assessed as early apoptotic cells at 6 uM after 24 hrs by annexin V/Pi staining technique; assay type: functional
[26] = test system: WiDr; assay: Induction of apoptosis in human WiDr cells assessed as late apoptotic cells at 6 uM after 24 hrs by annexin V/Pi staining technique; assay type: functional
[27] = test system: WiDr; assay: Induction of apoptosis in human WiDr cells assessed as early apoptotic cells at 8 uM after 24 hrs by annexin V/Pi staining technique; assay type: functional
[28] = test system: WiDr; assay: Induction of apoptosis in human WiDr cells assessed as late apoptotic cells at 8 uM after 24 hrs by annexin V/Pi staining technique; assay type: functional
[29] = test system: HeLa; assay: Induction of DNA damage in human HeLa cells assessed as phosphorylation of ChK2 at 7.5 uM after 24 hrs by immunoblotting; assay type: functional, cell-based
Procedure, shortened: (§3)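 HeLa cells exposed at 7.5 μM, sampled at 3, 6, 12 and 24 h. Protein extracts probed by Western blot for phospho-Chk2, phospho-H2AX and cyclin B1. Phospho-histone H3 Ser10 detected with a phospho-specific antibody. Includes a positive-control lane.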

[30] = test system: HeLa; assay: Induction of DNA damage in human HeLa cells assessed as phosphorylation of H2AX at 7.5 uM after 24 hrs by immunoblotting; assay type: functional, cell-based; procedure, shortened: as §3
[31] = test system: HeLa; assay: Induction of DNA damage in human HeLa cells assessed as expression of cyclin B1 uM after 24 hrs by immunoblotting; assay type: functional, cell-based; procedure, shortened: as §3
[32] = biological target: DNA topoisomerase 2-alpha (Homo sapiens) (UniProt P11388); assay: Inhibition of human topoisomerase 2 alpha assessed as inhibition of decatenation of KDNA at 100 uM after 30 to 60 mins by gel electrophoresis with ethidium bromide relative to control
Procedure, shortened: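 Decatenation assay: purified TOP2 incubated with kinetoplast DNA. Released minicircles (nicked, supercoiled and relaxed forms) resolved by agarose gel electrophoresis. Compared with lanes without enzyme and with enzyme alone, plus reference TOP2 inhibitors.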

[33] = biological target: DNA topoisomerase 2-alpha (Homo sapiens) (UniProt P11388); assay: Inhibition of human topoisomerase 2 alpha assessed as inhibition of relaxation of SC plasmid pHOT1 at 100 uM after 30 to 60 mins by gel electrophoresis relative to control
Procedure, shortened: (§4)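 Purified TOP2 incubated with negatively supercoiled plasmid pHOT1. Supercoiled, nicked and relaxed topoisomers separated by agarose gel electrophoresis. Compared with lanes without enzyme and with enzyme alone.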

[34] = biological target: DNA topoisomerase 2-alpha (Homo sapiens) (UniProt P11388); assay: Inhibition of human topoisomerase 2 alpha assessed as inhibition of relaxation of Rel plasmid pHOT1 at 100 uM after 30 to 60 mins by gel electrophoresis relative to control; procedure, shortened: as §4
[35] = biological target: DNA topoisomerase 2-alpha (Homo sapiens) (UniProt P11388); assay: Inhibition of human topoisomerase 2 alpha assessed as inhibition of relaxation of NcK plasmid pHOT1 at 100 uM after 30 to 60 mins by gel electrophoresis relative to control; procedure, shortened: as §4
[36] = biological target: DNA topoisomerase 2-alpha (Homo sapiens) (UniProt P11388); assay: Inhibition of human topoisomerase 2 alpha assessed as inhibition of formation of Lin form of plasmid pHOT1 at 100 uM after 30 to 60 mins by gel electrophoresis inthe presence of exsess of ethidium bromide relative to control
Procedure, shortened: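 Cleavage-complex assay: purified TOP2 incubated with plasmid pHOT1. Agarose gel electrophoresis detects the linear (Lin) DNA form produced by trapped enzyme-cut intermediates.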

[37] = test system: hTERT-HPNE (Homo sapiens); assay: Antiproliferative activity against hTERT-HPNE cells after 48 hrs by SRB assay

Sequence of DNA topoisomerase 2-alpha (Homo sapiens) (P11388 whole entry): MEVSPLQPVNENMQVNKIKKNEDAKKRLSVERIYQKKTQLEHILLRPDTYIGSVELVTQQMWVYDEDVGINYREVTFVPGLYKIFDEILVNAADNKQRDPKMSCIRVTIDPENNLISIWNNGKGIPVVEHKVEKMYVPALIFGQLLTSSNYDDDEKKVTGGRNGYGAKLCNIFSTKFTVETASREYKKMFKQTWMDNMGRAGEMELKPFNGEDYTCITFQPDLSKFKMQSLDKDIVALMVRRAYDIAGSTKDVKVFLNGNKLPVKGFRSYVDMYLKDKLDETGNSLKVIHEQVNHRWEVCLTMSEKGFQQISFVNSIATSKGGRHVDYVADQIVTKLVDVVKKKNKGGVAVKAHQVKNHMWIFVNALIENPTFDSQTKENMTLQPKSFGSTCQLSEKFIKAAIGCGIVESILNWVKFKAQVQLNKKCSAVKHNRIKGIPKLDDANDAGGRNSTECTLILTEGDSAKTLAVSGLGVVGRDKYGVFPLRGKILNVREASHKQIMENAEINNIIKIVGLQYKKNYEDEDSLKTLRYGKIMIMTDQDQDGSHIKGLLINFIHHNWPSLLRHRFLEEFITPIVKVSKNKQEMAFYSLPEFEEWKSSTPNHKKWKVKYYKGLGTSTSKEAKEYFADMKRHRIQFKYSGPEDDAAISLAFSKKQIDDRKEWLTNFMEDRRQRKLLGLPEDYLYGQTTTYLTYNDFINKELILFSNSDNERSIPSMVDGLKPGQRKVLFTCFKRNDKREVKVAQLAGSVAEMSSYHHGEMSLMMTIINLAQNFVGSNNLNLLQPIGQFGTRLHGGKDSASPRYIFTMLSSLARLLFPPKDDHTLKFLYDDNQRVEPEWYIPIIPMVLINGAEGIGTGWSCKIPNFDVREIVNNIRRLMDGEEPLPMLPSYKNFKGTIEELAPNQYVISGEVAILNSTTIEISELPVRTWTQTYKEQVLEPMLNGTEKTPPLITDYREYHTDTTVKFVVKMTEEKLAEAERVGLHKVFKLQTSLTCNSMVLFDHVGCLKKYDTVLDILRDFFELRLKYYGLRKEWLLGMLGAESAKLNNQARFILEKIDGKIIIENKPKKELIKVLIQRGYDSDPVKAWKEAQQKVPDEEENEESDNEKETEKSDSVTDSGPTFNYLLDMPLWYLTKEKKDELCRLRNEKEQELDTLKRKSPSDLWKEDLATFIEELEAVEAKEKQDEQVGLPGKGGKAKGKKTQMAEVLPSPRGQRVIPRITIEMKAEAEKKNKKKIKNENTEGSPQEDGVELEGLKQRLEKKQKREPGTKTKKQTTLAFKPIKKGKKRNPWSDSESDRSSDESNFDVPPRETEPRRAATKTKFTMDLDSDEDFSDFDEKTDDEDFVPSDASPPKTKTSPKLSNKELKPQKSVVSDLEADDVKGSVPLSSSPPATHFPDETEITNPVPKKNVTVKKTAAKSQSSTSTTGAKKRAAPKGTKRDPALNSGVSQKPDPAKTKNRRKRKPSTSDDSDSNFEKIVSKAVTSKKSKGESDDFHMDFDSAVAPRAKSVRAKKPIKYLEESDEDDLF

GI50 [2]: > 100000 nM
Compound: C#CCO/C=C/C(=O)OC
GI50 [1]: > 100000 nM

GI50 [2]: 910 nM
Compound: CCC(C)C(C#CC(=O)OC)O/C=C/C(=O)OC (stereo not drawn)
GI50 [1]: 340 nM

GI50 [2]: 2000 nM
Compound: CCCCCCCCCCC(C#CC(=O)OC)O/C=C/C(=O)OC (stereo not drawn)
GI50 [1]: 2200 nM

GI50 [2]: 2600 nM
Compound: COC(=O)C#CC(CCc1ccccc1)O/C=C/C(=O)OC (stereo not drawn)
GI50 [1]: 2600 nM

GI50 [2]: 31000 nM
Compound: C#CC(O/C=C/C(=O)OC)c1ccccc1 (stereo not drawn)
GI50 [1]: 26000 nM

GI50 [2]: 1700 nM
Compound: CCCCCC(C#CC(=O)OC)O/C=C/C(=O)OC (stereo not drawn)
GI50 [1]: 1900 nM

GI50 [2]: 1700 nM
Compound: COC(=O)C#CC(C)O/C=C/C(=O)OC (stereo not drawn)
GI50 [1]: 300 nM

GI50 [2]: 750 nM
Compound: COC(=O)C#CC(O/C=C/C(=O)OC)C(C)C (stereo not drawn)
GI50 [1]: 450 nM

GI50 [2]: 3200 nM
Compound: Cc1ccc(S(=O)(=O)C#CC(O/C=C/S(=O)(=O)c2ccc(C)cc2)C(C)C)cc1 (stereo not drawn)
GI50 [1]: 3800 nM

GI50 [2]: 2100 nM
Compound: COC(=O)C#CC(O/C=C/C(=O)OC)C1CCCCC1 (stereo not drawn)
GI50 [1]: 2500 nM

GI50 [3]: 2800 nM
GI50 [2]: 240 nM
GI50 [4]: 3.8 µM
Activity [32]: Active
Activity [33]: Active
Activity [34]: Active
Activity [35]: Active
Activity [36]: inactive
Compound: CCCCC(C#CC(=O)OC)O/C=C/C(=O)OC (stereo not drawn)
GI50 [1]: 250 nM
GI50 [5]: 3.1 µM
GI50 at 48 h [6]: 1900 nM
GI50 at 48 h [7]: 34 µM
Activity [8]: Dose-dependent effect
Activity [9]: Dose-dependent effect
Activity [10]: Dose-dependent effect
Activity [11]: Dose-dependent effect
Activity [12]: Dose-dependent effect
Activity [13]: 6.7%
Activity [14]: 12%
Activity [15]: 5.3%
Activity [16]: 12%
Activity [17]: 8.7%
Activity [18]: 9%
Activity [19]: 10%
Activity [20]: 11%
Activity [21]: 12%
Activity [22]: 24%
Activity [23]: 11%
Activity [24]: 19%
Activity [25]: 12%
Activity [26]: 21%
Activity [27]: 11%
Activity [28]: 28%
Activity [29]: inactive
Activity [30]: inactive
Activity [31]: inactive
GI50 at 48 h [37]: 1300 nM

GI50 [2]: 4800 nM
Compound: CC(C)C(C#CC(=O)OC(C)(C)C)O/C=C/C(=O)OC(C)(C)C (stereo not drawn)
GI50 [1]: 3000 nM

GI50 [2]: 1800 nM
Compound: CCOC(=O)C#CCO/C=C/C(=O)OC
GI50 [1]: 2400 nM

GI50 [2]: 2200 nM
Compound: COC(=O)C#CC(C[C@@H](C)CCC=C(C)C)O/C=C/C(=O)OC (stereo partly drawn)
GI50 [1]: 3100 nM
